Experimental data reported in PMC4168221 (Clinical Drug Investigation, 2014).
Entries after “also recorded” stand apart in the source; their conditions may differ. Like-named read-outs stand apart in the source and are kept apart here. Values belong to the molecule of their own block, whether it stands above or below them.

What was measured:
[1] = cited from earlier work
[2] = tested on: urinary glucose excretion; conditions: cited from earlier work
blood glucose = conditions: phase III; non-Japanese type 2 diabetes patients with moderate renal impairment (eGFR ≥30 and <50 mL/min/1.73 m^2); cited from earlier work
[3] = Urinary pharmacokinetics of unchanged canagliflozin; format: in vivo, human (Japanese patients with type 2 diabetes mellitus); conditions: for Ae0–72h% (cumulative urinary excretion rate from time zero to 72 h) / CLR: mean (SD)
How it was run: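 Per period, urine was collected at 11–0 h pre-dose, then 0–4.5, 4.5–10.5, 10.5–13, 13–24, 24–48 and 48–72 h after a single oral 100 or 200 mg dose. Volumes were recorded, and mixed aliquots were stored at −20 °C. Parent drug was measured by solid-phase extraction then HPLC–MS/MS (validated 1–2,000 ng/mL).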

[4] = Japanese patients with type 2 diabetes; cited from earlier work
[5] = format: in vivo, human (Japanese patients with type 2 diabetes mellitus); conditions: for AUC∞ / C max / CL/F / Vd/F / t ½: mean (SD); for t max: median (range)
How it was run: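 Single oral dose (100 or 200 mg) given before breakfast in a two-period crossover. Blood was drawn pre-dose and at 0.5–72 h (13 samples) into K2EDTA, iced, centrifuged, and plasma stored at −20 °C. Parent drug was measured by HPLC–MS/MS (1–2,000 ng/mL). Metabolites were measured by acetonitrile precipitation then HPLC–MS/MS (5–10,000 ng/mL). Group ratios are least square means with 90 % CI.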

[6] = Safety: adverse events after single doses; format: in vivo, human (Japanese patients with type 2 diabetes mellitus)
How it was run: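 Adverse events were recorded with intensity and relation to drug, then coded by system organ class and preferred term (MedDRA/J 15.0). Adverse drug reactions were events the investigator judged reasonably related. Also checked: laboratory tests, renal function, vital signs, body weight and 12-lead ECG. Patients were hospitalised and received single 100 and 200 mg oral doses in crossover.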

[7] = single dose of canagliflozin 100 mg; non-Japanese patients with normal renal function or mild renal impairment; cited from earlier work
[8] = tested on: urinary glucose excretion; assay: 24-h urinary glucose excretion, change from baseline; format: in vivo, human (Japanese patients with type 2 diabetes mellitus); conditions: both doses
How it was run: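 Each crossover period gave one oral single dose of test compound (100 or 200 mg) 10 min before breakfast, with ≥14-day washout and fixed meals. Change was taken from the baseline day.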

[9] = canagliflozin 100 mg, moderate renal impairment (n = 12)
[10] = canagliflozin 100 mg, normal renal function or mild renal impairment (n = 12)
[11] = canagliflozin 200 mg, moderate renal impairment (n = 12)
[12] = canagliflozin 200 mg, normal renal function or mild renal impairment (n = 12)
[13] = canagliflozin 100 mg single dose
[14] = canagliflozin 100 mg single dose, moderate renal impairment (n = 12)
[15] = canagliflozin 200 mg single dose
[16] = canagliflozin 200 mg single dose, moderate renal impairment (n = 12)
[17] = Moderate renal impairment, canagliflozin 100 mg (n = 12)
[18] = Moderate renal impairment, canagliflozin 200 mg (n = 12)
[19] = Normal renal function or mild renal impairment, canagliflozin 100 mg (n = 12)
[20] = Normal renal function or mild renal impairment, canagliflozin 200 mg (n = 12)
[21] = single doses of 100 and 200 mg, all patients

Structure (SMILES): OC[C@H]1O[C@@H](c2ccc(Cl)c(Cc3ccc(O[C@H]4CCOC4)cc3)c2)[C@H](O)[C@@H](O)[C@@H]1O [empagliflozin]
CLR in patients with moderate renal impairment [1]: decreased
systemic exposure in patients with moderate renal impairment [1]: moderately increased

Structure (SMILES): CCOc1ccc(Cc2cc([C@@H]3O[C@H](CO)[C@@H](O)[C@H](O)[C@H]3O)ccc2Cl)cc1 [dapagliflozin]
C max and AUC as a function of renal function [1]: increased incrementally with declining renal function

Structure (SMILES): OC[C@H]1O[C@@H](c2ccc(F)c(Cc3cc4ccccc4s3)c2)[C@H](O)[C@@H](O)[C@@H]1O [Ipragliflozin]
UGE in each estimated GFR (eGFR) class [2]: significantly increased

amount of canagliflozin excreted into urine from 0 to 72 h (urinary excretion ratio of unchanged drug) ([3]; % of the dose, both doses): < 1%
Ae0–72h% (cumulative urinary excretion rate from time zero to 72 h) [3, 9]: 0.538 (0.229) %
CLR [3, 9]: 0.064 (0.021) L/h
Ae0–72h% (cumulative urinary excretion rate from time zero to 72 h) [3, 10]: 0.541 (0.168) %
CLR [3, 10]: 0.085 (0.037) L/h
Ae0–72h% (cumulative urinary excretion rate from time zero to 72 h) [3, 11]: 0.480 (0.143) %
CLR [3, 11]: 0.058 (0.022) L/h
Ae0–72h% (cumulative urinary excretion rate from time zero to 72 h) [3, 12]: 0.559 (0.182) %
CLR [3, 12]: 0.080 (0.029) L/h
time to reach maximum concentration (C max), median ([5]; 100 and 200 mg single doses): ≤ 1 h
AUC∞ ratio (90 % CI) of least square means, moderate renal impairment relative to normal renal function or mild renal impairment [5, 13]: 1.258 (1.061–1.490)
C max ratio (90 % CI) of least square means, moderate renal impairment relative to normal renal function or mild renal impairment [5, 13]: 0.982 (0.821–1.173)
AUC∞ ratio (90 % CI) of least square means, moderate renal impairment relative to normal renal function or mild renal impairment ([5]; canagliflozin 100 mg single dose, listed as canagliflozin): 1.258 [1.061–1.490]
AUC∞ [5, 14]: 8,766 (2551) ng·h/mL
C max [5, 14]: 1,197.13 (310.56) ng/mL
CL/F [5, 9]: 12.15 (2.87) L/h
Vd/F [5, 9]: 264 (81) L
t ½ [5, 9]: 15.50 (4.35) h
t max [5, 9]: 1.0 (1.0–3.0) h
CL/F [5, 10]: 15.24 (3.65) L/h
Vd/F [5, 10]: 269 (66) L
t ½ [5, 10]: 12.58 (3.14) h
t max [5, 10]: 1.0 (1.0–3.0) h
AUC∞ ratio (90 % CI) of least square means, moderate renal impairment relative to normal renal function or mild renal impairment [5, 15]: 1.216 (1.026–1.441)
C max ratio (90 % CI) of least square means, moderate renal impairment relative to normal renal function or mild renal impairment [5, 15]: 0.989 (0.827–1.182)
AUC∞ ratio (90 % CI) of least square means, moderate renal impairment relative to normal renal function or mild renal impairment ([5]; canagliflozin 200 mg single dose, listed as canagliflozin): 1.216 [1.026–1.441]
AUC∞ [5, 16]: 17,835 (4434) ng·h/mL
C max [5, 16]: 2,333.36 (414.90) ng/mL
CL/F [5, 11]: 11.73 (2.36) L/h
Vd/F [5, 11]: 242 (67) L
t ½ [5, 11]: 15.15 (6.68) h
t max [5, 11]: 1.0 (1.0–2.0) h
CL/F [5, 12]: 14.43 (3.73) L/h
Vd/F [5, 12]: 244 (53) L
t ½ [5, 12]: 12.10 (2.66) h
t max [5, 12]: 1.0 (1.0–6.0) h
half-life (t ½) ([5]; patients with normal or mild renal impairment, both doses): over 12 h
AUC from time zero to 24 h ([5]; single dose of 100 mg, Japanese population with mild or no renal impairment): 5,645 ng·h/mL
Structure (SMILES): Cc1ccc([C@@H]2O[C@H](CO)[C@@H](O)[C@H](O)[C@H]2O)cc1Cc1ccc(-c2ccc(F)cc2)s1 [Canagliflozin, canagliflozin]
blood glucose-lowering effect compared with placebo (blood glucose): significant blood glucose-lowering effect
body weight [4]: significantly reduced
Adverse events Total: Incidence [6, 17]: 25.0%
Adverse events Total: No. of events [6, 17]: 3
Adverse events Total: No. of subjects [6, 17]: 3
Back pain: Incidence [6, 17]: 0.0%
Back pain: No. of events [6, 17]: 0
Back pain: No. of subjects [6, 17]: 0
Blood CPK increased: Incidence [6, 17]: 0.0%
Blood CPK increased: No. of events [6, 17]: 0
Blood CPK increased: No. of subjects [6, 17]: 0
Blood creatinine increased: Incidence [6, 17]: 0.0%
Blood creatinine increased: No. of events [6, 17]: 0
Blood creatinine increased: No. of subjects [6, 17]: 0
Blood glucose increased: Incidence [6, 17]: 0.0%
Blood glucose increased: No. of events [6, 17]: 0
Blood glucose increased: No. of subjects [6, 17]: 0
Constipation: Incidence [6, 17]: 0.0%
Constipation: No. of events [6, 17]: 0
Constipation: No. of subjects [6, 17]: 0
Diarrhea: Incidence [6, 17]: 0.0%
Diarrhea: No. of events [6, 17]: 0
Diarrhea: No. of subjects [6, 17]: 0
Nasopharyngitis: Incidence [6, 17]: 8.3%
Nasopharyngitis: No. of events [6, 17]: 1
Nasopharyngitis: No. of subjects [6, 17]: 1
Pollakiuria: Incidence [6, 17]: 8.3%
Pollakiuria: No. of events [6, 17]: 1
Pollakiuria: No. of subjects [6, 17]: 1
Protein urine present: Incidence [6, 17]: 8.3%
Protein urine present: No. of events [6, 17]: 1
Protein urine present: No. of subjects [6, 17]: 1
Adverse events Total: Incidence [6, 18]: 8.3%
Adverse events Total: No. of events [6, 18]: 1
Adverse events Total: No. of subjects [6, 18]: 1
Back pain: Incidence [6, 18]: 0.0%
Back pain: No. of events [6, 18]: 0
Back pain: No. of subjects [6, 18]: 0
Blood CPK increased: Incidence [6, 18]: 0.0%
Blood CPK increased: No. of events [6, 18]: 0
Blood CPK increased: No. of subjects [6, 18]: 0
Blood creatinine increased: Incidence [6, 18]: 0.0%
Blood creatinine increased: No. of events [6, 18]: 0
Blood creatinine increased: No. of subjects [6, 18]: 0
Blood glucose increased: Incidence [6, 18]: 0.0%
Blood glucose increased: No. of events [6, 18]: 0
Blood glucose increased: No. of subjects [6, 18]: 0
Constipation: Incidence [6, 18]: 0.0%
Constipation: No. of events [6, 18]: 0
Constipation: No. of subjects [6, 18]: 0
Diarrhea: Incidence [6, 18]: 0.0%
Diarrhea: No. of events [6, 18]: 0
Diarrhea: No. of subjects [6, 18]: 0
Nasopharyngitis: Incidence [6, 18]: 8.3%
Nasopharyngitis: No. of events [6, 18]: 1
Nasopharyngitis: No. of subjects [6, 18]: 1
Pollakiuria: Incidence [6, 18]: 0.0%
Pollakiuria: No. of events [6, 18]: 0
Pollakiuria: No. of subjects [6, 18]: 0
Protein urine present: Incidence [6, 18]: 0.0%
Protein urine present: No. of events [6, 18]: 0
Protein urine present: No. of subjects [6, 18]: 0
Adverse events Total: Incidence [6, 19]: 16.7%
Adverse events Total: No. of events [6, 19]: 3
Adverse events Total: No. of subjects [6, 19]: 2
Back pain: Incidence [6, 19]: 8.3%
Back pain: No. of events [6, 19]: 1
Back pain: No. of subjects [6, 19]: 1
Blood CPK increased: Incidence [6, 19]: 0.0%
Blood CPK increased: No. of events [6, 19]: 0
Blood CPK increased: No. of subjects [6, 19]: 0
Blood creatinine increased: Incidence [6, 19]: 0.0%
Blood creatinine increased: No. of events [6, 19]: 0
Blood creatinine increased: No. of subjects [6, 19]: 0
Blood glucose increased: Incidence [6, 19]: 0.0%
Blood glucose increased: No. of events [6, 19]: 0
Blood glucose increased: No. of subjects [6, 19]: 0
Constipation: Incidence [6, 19]: 8.3%
Constipation: No. of events [6, 19]: 1
Constipation: No. of subjects [6, 19]: 1
Diarrhea: Incidence [6, 19]: 8.3%
Diarrhea: No. of events [6, 19]: 1
Diarrhea: No. of subjects [6, 19]: 1
Nasopharyngitis: Incidence [6, 19]: 0.0%
Nasopharyngitis: No. of events [6, 19]: 0
Nasopharyngitis: No. of subjects [6, 19]: 0
Pollakiuria: Incidence [6, 19]: 0.0%
Pollakiuria: No. of events [6, 19]: 0
Pollakiuria: No. of subjects [6, 19]: 0
Protein urine present: Incidence [6, 19]: 0.0%
Protein urine present: No. of events [6, 19]: 0
Protein urine present: No. of subjects [6, 19]: 0
Adverse events Total: Incidence [6, 20]: 25.0%
Adverse events Total: No. of events [6, 20]: 4
Adverse events Total: No. of subjects [6, 20]: 3
Back pain: Incidence [6, 20]: 0.0%
Back pain: No. of events [6, 20]: 0
Back pain: No. of subjects [6, 20]: 0
Blood CPK increased: Incidence [6, 20]: 8.3%
Blood CPK increased: No. of events [6, 20]: 1
Blood CPK increased: No. of subjects [6, 20]: 1
Blood creatinine increased: Incidence [6, 20]: 8.3%
Blood creatinine increased: No. of events [6, 20]: 1
Blood creatinine increased: No. of subjects [6, 20]: 1
Blood glucose increased: Incidence [6, 20]: 8.3%
Blood glucose increased: No. of events [6, 20]: 1
Blood glucose increased: No. of subjects [6, 20]: 1
Constipation: Incidence [6, 20]: 0.0%
Constipation: No. of events [6, 20]: 0
Constipation: No. of subjects [6, 20]: 0
Diarrhea: Incidence [6, 20]: 0.0%
Diarrhea: No. of events [6, 20]: 0
Diarrhea: No. of subjects [6, 20]: 0
Nasopharyngitis: Incidence [6, 20]: 8.3%
Nasopharyngitis: No. of events [6, 20]: 1
Nasopharyngitis: No. of subjects [6, 20]: 1
Pollakiuria: Incidence [6, 20]: 0.0%
Pollakiuria: No. of events [6, 20]: 0
Pollakiuria: No. of subjects [6, 20]: 0
Protein urine present: Incidence [6, 20]: 0.0%
Protein urine present: No. of events [6, 20]: 0
Protein urine present: No. of subjects [6, 20]: 0
adverse events considered related to the study drug [6, 21]: Only one case of pollakiuria and one of diarrhea were considered to be related to the study drug
hypoglycemia [6, 21]: no patient developed hypoglycemia; also recorded: None of the patients developed hypoglycemia; also recorded: no cases of hypoglycemia
mean 24-h urinary excretion ratio [7]: 0.55%
ΔUGE24 h in moderate renal impairment relative to normal renal function or mild renal impairment [8]: approximately 70%
